# Data published in ChEMBL document CHEMBL4513216, “Probing the Open Global Health Chemical Diversity Library for Multistage-Active Starting Points for Next-Generation Antimalarials” (ACS Infect Dis, 2020).
# Assay: Toxicity liver stage against HepG2, at 10uM
# Assay type: cell-based
# Parameters: test concentration 10 uM, cell line HepG2-A16-CD81EGFP
# Conditions: human, HepG2-A16-CD81EGFP cells; read-out: INHIBITION
# Summary of the method: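 Uninfected HepG2-A16-CD81EGFP cells, 3 × 10^3 per well, 1536-well, plated on prespotted compound at 10 μM final, parasite-free screening media added to match infected plates; puromycin 10 μM positive, DMSO 0.5% negative; run in parallel with 48 h PbLuc assay at 37 °C, 5% CO2; viability by CellTiter-Glo luminescence, normalized to controls.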
row,SMILES,cytotoxicity at 10 µM [%]
1,N#Cc1cccc(NC2CC(=O)N(CCCc3ccccc3)C2)n1 (configuration not stated),5.82
2,COc1cc(C(=O)N2CCO[C@H]3[C@H](OCC4CC4)CC[C@@H]32)ccc1F,9.32
3,Cc1ccn(CCNc2ncnc3c2CCN(c2cnccn2)CC3)n1,-1.81
4,CC1CCN(c2nc3cn(-c4ccc5c(c4)OCO5)c(=O)c-3c[nH]2)CC1,-14
5,Cc1ccc(S(=O)(=O)N2CCN(C)C3(CCC(=O)N(C)CC3)C2)s1 (configuration not stated),8.63
6,C[C@@H]1CN(c2ccc(Cl)cn2)C[C@]1(C)O,4.38
7,Cc1cc(C)n(CC2CN(CC(=O)NC3CCCC3)CCO2)n1 (configuration not stated),-4.41
8,CN1CCC(N(C)C(=O)c2cnn(-c3ccccc3Br)c2N)CC1,-5.63
9,Cc1n[nH]cc1CNCc1ccnc(OCC(F)(F)F)c1,5.33
10,CCCc1cc(C(=O)N2CCC3(CCCN(CCOC)C3=O)C2)cs1 (configuration not stated),-167
11,Cc1noc(C)c1CN1C[C@@H]2CC(F)(F)C[C@@H]2C1,-2.58
12,CCn1ccnc1CN1CCCC1c1c(C)nn(C)c1OC (configuration not stated),-0.386
13,Cc1ccnc(N2CCCC(c3nncn3C3CC3)C2)n1 (configuration not stated),-5.45
14,CN(Cc1ccc2c(c1)OCCO2)Cn1nc(C(C)(C)C)ccc1=O,-12.4
15,Cc1cc2n(n1)CC(CNCc1ccccc1Cn1cccn1)CN2 (configuration not stated),-13.3
16,O=C(NCC1CC1)[C@H]1C[C@H]2CN(S(=O)(=O)Cc3ccccc3)C[C@@H]1O2,7.56
17,Cc1ccc(N2CCCC(NCc3cccc4c3OCO4)C2)nn1 (configuration not stated),-16.4
18,CCN(CC)C(C(=O)Nc1ccc2c(c1)CCC(=O)N2)c1ccccc1 (configuration not stated),7.18
19,CCN(c1ccc(C(=O)NCCCN2CCOCC2)cc1)S(=O)(=O)CC,1.34
20,Cc1cc(C)n(Cc2cccc(C(=O)N(CCC#N)CCC#N)c2)n1,13.1
21,CCc1nnc2n1CCN(C(=O)c1ccc(-c3ccco3)nc1C)C2,-7.23

row,SMILES,cytotoxicity at 10 µM [%]
1,CCOc1ncccc1NC(=O)c1cc2c(s1)CCC2,-15
2,O=C(c1ncccn1)N1C[C@@H]2CC[C@H](Oc3cccc(F)c3)[C@@H]2C1,-27.5
3,Cc1noc(CN2CC=C(c3cnn(C4CCS(=O)(=O)C4)c3)CC2)n1 (configuration not stated),-0.89
4,O=C(NCc1cn2c(n1)CN(Cc1nccs1)CC2)C1CCC1,4.61
5,c1ccc2c(c1)COC1(CCCCC1)N2,-11.1
6,CCn1nc(C)c2ncnc(NCCCn3ccnc3)c21,10.3
7,O=C(c1ccc2nccn2c1)N1CCC(CCn2cccn2)CC1,-1.63
8,CC1CN(C)CCN1CC(=O)NCCOc1cccc(F)c1 (configuration not stated),-11.7
9,CCNC(=O)NC(=O)CNC(C)(C)c1ccc2c(c1)OCCO2,-19.7
10,Cc1occc1CNC(=O)C1CCCN1C(=O)C1CC1 (configuration not stated),7.98
11,CCc1ccc(C2CCCCCN2Cc2nc(CCOC)no2)o1 (configuration not stated),1.15
12,c1ccc(CN2CCC3(CC2)CCN(Cc2cccs2)C3)nc1,4.17
13,CS(=O)(=O)NC1CCN(C(=O)CCC2CCCO2)CC1 (configuration not stated),-0.367
14,Cc1nc(CC(=O)N2CCCC(n3ccnc3C(C)C)C2)cs1 (configuration not stated),-0.354
15,Nc1ncnc2nc(C3CCN(C(=O)Cc4ccccc4)C3)ccc12 (configuration not stated),2.65
16,CNc1cncc(C2CCCN2Cc2ccnc(C)n2)n1 (configuration not stated),-11.4
17,COC(=O)c1cccc(CN(C)C(C)c2ccccn2)c1 (configuration not stated),5.85
18,CC(NC(=O)N1CCN(c2ccccc2O)CC1)c1nncn1C (configuration not stated),-6.01
19,CCN(CC(=O)NCCc1nc(C)no1)Cc1ccc(Cl)cc1,2.27
20,CCn1cc(NC(=O)NCCN2CCc3ccccc3C2)cn1,-2.87
21,O=C(C1CCCO1)N1CCc2nnc(Cn3cccc3)n2CC1 (configuration not stated),13.9

row,SMILES,cytotoxicity at 10 µM [%]
1,CC(C)OCCC1CCCCN1S(N)(=O)=O (configuration not stated),7.36
2,Cc1cccc(OCCC(=O)N2CCCN(CC(N)=O)CC2)c1C,-7.28
3,CCC[C@H]1CN(Cc2ccc(N(C)C)nc2)C[C@@H]1NS(=O)(=O)CC,-11.9
4,CCn1ccnc1CN1CCN(Cc2cccnc2)CC1C (configuration not stated),-0.191
5,O=C(c1cn(-c2cc(N3CCSCC3)ncn2)cn1)N1CCOCC1,14.9
6,COc1ccc(OCC(=O)NS(=O)(=O)c2cc(C)ccc2C)cc1,7.19
7,N#Cc1ccnc(N2CCC(NCCN3CCCC3)CC2)c1,-53
8,COc1ccc(-c2nc(CN3CC(n4cc(C)cn4)C3)no2)cc1,-14.9
9,Cc1ccc(N2CCCC(NCc3ccccn3)C2)nn1 (configuration not stated),0.301
10,O=C(NCc1ccccn1)C1CN(c2nc3ccccc3s2)CCN1 (configuration not stated),-42.8
11,Cc1nnc2n1CCN(C(C(=O)N1CCCCC1)c1ccccc1)C2 (configuration not stated),-5.83
12,O=C(Cc1cn2ccccc2n1)N1CCCC(n2ccnc2)C1 (configuration not stated),-22.4
13,N#Cc1ccc(CCC(=O)N2CCCC(n3cncn3)C2)cc1 (configuration not stated),-7.79
14,CCCSc1ncc(C2CC(=O)NCc3nc4ccccn4c32)cn1 (configuration not stated),-6.53
15,Cc1ccc(CN2C[C@@H]3CN(c4ncccn4)C[C@@H]3C2)cc1,-2.02
16,c1ccc(Cn2ccnc2CNCC2CCCN2c2cccnn2)cc1 (configuration not stated),-9.86
17,Cc1cccn2cc(CC(=O)N(CCN(C)C)CC3CCCO3)nc12 (configuration not stated),0.462
18,COc1ccc(Br)cc1CN(C)C(C)c1nc(C(C)C)no1 (configuration not stated),4.43
19,CC(=O)N1Cc2ccccc2OC2(CCN(C(=O)C3CC3)CC2)C1,9.91
20,CC(C)Nc1nc2c(c(NC3CC3)n1)CN(C(=O)c1ccnnc1)CC2,-0.449
21,NC(=O)C1CN(Cc2c(O)ccc3oc4c(c23)CCCC4)CCO1 (configuration not stated),4.48

row,SMILES,cytotoxicity at 10 µM [%]
1,Cc1ccc(C(=O)Nc2cn[nH]c2)cn1,-6.1
2,Cc1cc(CN2C[C@@H]3CC[C@H]2CN(C2Cc4ccccc4C2)C3)on1,1.58
3,c1coc(CN2CCc3onc(Cn4cccc4)c3C2)c1,8.43
4,CN(C)c1ccc(CC(=O)N2CCOCC(O)C2)cc1 (configuration not stated),13.3
5,CCCN1CCN(C(=O)c2cnccc2C)[C@H]2CS(=O)(=O)C[C@H]21,-1.7
6,O=C(NCCC1=CCCCC1)NC1CCCc2c1cnn2CCO (configuration not stated),-6.95
7,CN1CCOC(C)(C(=O)Nc2nc(C(C)(C)C)cs2)C1 (configuration not stated),6.52
8,Clc1ccc(CN2CCc3c(ncn3C3CC3)C2)c2ncccc12,14
9,COCc1n[nH]/c(=N\C(=O)c2c3c(nc4onc(C)c24)CCC3)s1,-4.41
10,Cc1ccc2c(c1)C(NCc1ncnn1C)CC2 (configuration not stated),6.32
11,c1ccc(COC[C@H]2CCC[C@@]23CNCCO3)nc1,-91.9
12,CCS(=O)(=O)N1CCC(Nc2c(F)cc(C#N)cc2F)CC1,8.13
13,CC(C(=O)NCc1ccc(F)cc1)N(C)CCN1CCOCC1 (configuration not stated),0.247
14,O=C(C1CCCC1)N1CCOC(c2nc(-c3ncccn3)no2)C1 (configuration not stated),-2.3
15,CN(CCNC(=O)Nc1nccs1)Cc1ccc(F)cc1,-1.32
16,COc1ccc(C2CCCN2C(=O)c2ccnc(NC3CC3)c2)cc1 (configuration not stated),3.07
17,CO[C@H]1CN(C(=O)c2nc(-c3ccccc3)[nH]c2C)CC[C@H]1N,11.5
18,Cc1cc(NCCS(C)(=O)=O)n2nc(C)cc2n1,-14
19,COc1coc(C(=O)Nc2nc(C)cs2)cc1=O,-3.96
